# Measurements published in PMC10972827 (Food Chemistry: X, 2024).
# Legend:
# α-amylase [1] = assay: α-amylase activity test; format: biochemical; details: α-amylase 10 U/mL, 1% soluble starch, 37 °C
# α-amylase [2] = assay: Fluorescence spectroscopy; format: binding
# Outline: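 Commercial α-amylase (10 U/mL) mixed with each theaflavin monomer (10–200 μg/mL) at each temperature. Fluorescence spectra recorded at 278 nm over a 290–450 nm scan. Ksv derived from the Stern–Volmer relation (τ0 10−8 s). Ka and n derived from a log((F0−F)/F) vs log[Q] plot. ΔH and ΔS derived from a van't Hoff fit. Results given as mean ± SD.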
# α-amylase [3] = assay: Inhibitory kinetic assay; format: biochemical; details: Lineweaver-Burk double reciprocal plots, 0.5-2.0% starch
# Outline: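 Commercial α-amylase (0.35 mL, 10 U/mL) preincubated alone or with theaflavin monomer for 5 min at 37 °C. Soluble starch (0.5, 1.0, 1.5, 2.0%) added and incubated 15 min at 37 °C. Reducing sugar measured with DNS reagent (100 °C, 5 min), A540. Initial velocities fitted to Michaelis–Menten for Km and Vmax. Inhibition type assigned from Lineweaver–Burk double-reciprocal plots. Results given as mean ± SD.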
smiles,measurement,setting,value
"O=c1c(O)cc([C@H]2Oc3cc(O)cc(O)c3C[C@H]2O)cc2c([C@H]3Oc4cc(O)cc(O)c4C[C@H]3O)cc(O)c(O)c12 [TF1, theaflavin]","IC50, inhibitory activity on α-amylase",α-amylase [1],71.43 µg/mL
same,Ka (binding constant),α-amylase [2]; 298 K,4.4955 L/g
same,Ksv (quenching constant),α-amylase [2]; 298 K,4.7890 L/g
same,Ka (binding constant),α-amylase [2]; 303 K,5.1038 L/g
same,Ksv (quenching constant),α-amylase [2]; 303 K,4.6468 L/g
same,Ka (binding constant),α-amylase [2]; 310 K,5.6151 L/g
same,Ksv (quenching constant),α-amylase [2]; 310 K,4.2950 L/g
same,inhibition type against α-amylase,α-amylase [3],mixed
